These results are taken from ChEMBL document CHEMBL1938395, “New benzimidazole derivatives as antiplasmodial agents and plasmepsin inhibitors: synthesis and analysis of structure-activity relationships” (Bioorg Med Chem Lett, 2012).

Cathepsin D, sequence (P07339 65-162 limits assumed): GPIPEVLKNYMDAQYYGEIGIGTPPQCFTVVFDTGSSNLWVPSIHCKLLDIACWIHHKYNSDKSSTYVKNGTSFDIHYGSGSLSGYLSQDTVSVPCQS
Cathepsin D, sequence (P07339 169-412 limits assumed): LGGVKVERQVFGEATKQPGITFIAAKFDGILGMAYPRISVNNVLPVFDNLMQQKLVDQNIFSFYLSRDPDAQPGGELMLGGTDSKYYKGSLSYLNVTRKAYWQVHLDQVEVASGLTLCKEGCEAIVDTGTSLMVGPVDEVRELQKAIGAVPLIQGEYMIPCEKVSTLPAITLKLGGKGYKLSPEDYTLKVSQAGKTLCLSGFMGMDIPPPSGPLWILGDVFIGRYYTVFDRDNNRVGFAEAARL

The first experiment concerns the target Cathepsin D (Homo sapiens, UniProt P07339). The experiment is described as follows: Inhibition of human cathepsin D using DABCYL-Glu-Arg-Nle-Phe-Leu-Ser-Phe-Pro-EDANS as substrate by FRET analysis.
Settings: not given
In short, it runs like this: (§1)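 Enzyme (plasmepsin II or cathepsin D) at 1.2 nM with 1.0 µM FRET substrate in 0.1 M sodium acetate pH 5.0, 10% glycerol, 0.01% Tween 20. Compounds were dissolved in DMSO and added before substrate, at 5.0% final DMSO. Fluorescence was read at excitation 336 nm and emission 490 nm. Triplicates.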
For `O=C(Cn1c(-c2ccccn2)nc2ccccc21)c1cccc([N+](=O)[O-])c1`, it took 21.2 µM to reach half-maximal inhibition (IC50).
With `O=C(Cn1c(-c2ccccn2)nc2ccccc21)c1ccc(O)c(O)c1`, half-maximal inhibition (IC50) required 28.5 µM.
Same read-out and setting: as for `O=C(Cn1c(-c2ccccn2)nc2ccccc21)c1ccc(Cl)cc1`, the figure is 31.9 µM; as for `O=C(Cn1c(-c2ccccn2)nc2ccccc21)c1ccccc1[N+](=O)[O-]`, 39.2 µM; as for `O=C(Cn1c(-c2ccccn2)nc2ccccc21)c1ccc([N+](=O)[O-])cc1`, 17.8 µM.
`O=C(Cn1c(-c2ccccn2)nc2ccccc21)c1ccc(F)cc1` displayed an IC50 of 31.9 µM.
On the same count and under the same terms, with `O=C(Cn1c(-c2ccccn2)nc2ccccc21)c1ccc(F)cc1F` the figure was 44.5 µM; with `O=C(Cn1c(-c2ccccn2)nc2ccccc21)c1ccccc1`, 39.2 µM.
The same measure, in the same setting: with `O=C(Cn1c(-c2ccccn2)nc2ccccc21)c1ccc(-c2ccccc2)cc1` the figure was 2 µM; with `COc1ccc(C(=O)Cn2c(-c3ccccn3)nc3ccccc32)cc1`, 14.2 µM; with `COc1ccc(OC)c(C(=O)Cn2c(-c3ccccn3)nc3ccccc32)c1`, 21.2 µM.

Another experiment relates to Plasmodium falciparum. The experiment can be described thus: Antiplasmodial activity against late ring stage Plasmodium falciparum HB3 after 1 hr by acridine orange staining-based flow cytometric analysis. It is filed as functional, organism-based. To be noted: HB3, 1 h.
In the case of `O=C(Cn1c(-c2ccccn2)nc2ccccc21)c1ccc(-c2ccccc2)cc1`, the IC50 was 0.166 µM.

The target of a further experiment is Plasmepsin II (Plasmodium falciparum, UniProt P46925). The experiment can be described thus: Inhibition of Plasmodium falciparum plasmepsin-2 using DABCYL-Glu-Arg-Nle-Phe-Leu-Ser-Phe-Pro-EDANS as substrate by FRET analysis.
Plasmepsin II, sequence (P46925 whole entry): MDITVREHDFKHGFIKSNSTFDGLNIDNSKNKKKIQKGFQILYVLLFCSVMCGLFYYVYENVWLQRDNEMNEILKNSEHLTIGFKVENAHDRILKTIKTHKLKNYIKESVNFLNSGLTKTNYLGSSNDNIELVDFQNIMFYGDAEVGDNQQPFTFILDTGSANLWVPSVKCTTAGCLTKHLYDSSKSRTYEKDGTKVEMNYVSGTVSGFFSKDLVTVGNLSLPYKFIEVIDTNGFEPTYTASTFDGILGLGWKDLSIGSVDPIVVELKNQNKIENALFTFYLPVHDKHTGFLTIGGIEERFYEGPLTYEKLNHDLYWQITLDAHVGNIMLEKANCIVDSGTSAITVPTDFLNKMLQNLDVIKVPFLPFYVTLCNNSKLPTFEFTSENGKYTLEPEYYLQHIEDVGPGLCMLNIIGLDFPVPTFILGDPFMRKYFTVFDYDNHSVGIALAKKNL
Settings: not given
In outline: as §1
Regarding `O=C(Cn1c(-c2ccccn2)nc2ccccc21)c1cccc([N+](=O)[O-])c1`, the half-maximal inhibitory concentration (IC50) came to 20.4 µM.
In turn, `O=C(Cn1c(-c2ccccn2)nc2ccccc21)c1ccc(O)c(O)c1` returned an IC50 of 19.6 µM.
Compound `O=C(Cn1c(-c2ccccn2)nc2ccccc21)c1ccc(Cl)cc1` displayed an IC50 of 21.2 µM.
Same read-out and setting: with `O=C(Cn1c(-c2ccccn2)nc2ccccc21)c1ccccc1[N+](=O)[O-]` the figure was 30.6 µM.
The same measure, in the same setting: as for `O=C(Cn1c(-c2ccccn2)nc2ccccc21)c1ccc([N+](=O)[O-])cc1`, the figure is 30.5 µM.
With `O=C(Cn1c(-c2ccccn2)nc2ccccc21)c1ccc(F)cc1`, the IC50 was 10 µM.
Regarding `O=C(Cn1c(-c2ccccn2)nc2ccccc21)c1ccc(F)cc1F`, the IC50 was 48 µM.
In the case of `O=C(Cn1c(-c2ccccn2)nc2ccccc21)c1ccccc1`, the IC50 was 10 µM.
On the same count and under the same terms, with `O=C(Cn1c(-c2ccccn2)nc2ccccc21)c1ccc(-c2ccccc2)cc1` the figure was 14.7 µM; with `COc1ccc(C(=O)Cn2c(-c3ccccn3)nc3ccccc32)cc1`, 37.7 µM; with `COc1ccc(OC)c(C(=O)Cn2c(-c3ccccn3)nc3ccccc32)c1`, 34 µM.

The next experiment concerns Plasmodium falciparum. The experiment is described as follows: Antiplasmodial activity against late ring stage Plasmodium falciparum HB3 assessed as [3H]hypoxanthine incorporation after 24 hrs by scintillation counting. It is filed as functional, organism-based.
Settings: not given
In outline:
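Late ring stage cultures at 0.5% parasitemia were exposed to a range of compound concentrations in hypoxanthine-free rich medium for 42 h. 0.5 µCi [3H]hypoxanthine was then added and incubation continued for 24 h. Cells were harvested on glass fiber paper and counted by scintillation. Percent inhibition of uptake versus concentration was fitted with a modified dose–response logistic equation for IC50.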
For `O=C(Cn1c(-c2ccccn2)nc2ccccc21)c1cccc([N+](=O)[O-])c1`, the IC50 was ≥ 3 µM.
On the same count and under the same terms, with `O=C(Cn1c(-c2ccccn2)nc2ccccc21)c1ccc(O)c(O)c1` the figure was ≥ 3 µM; with `O=C(Cn1c(-c2ccccn2)nc2ccccc21)c1ccc(Cl)cc1`, 0.7 µM.
On to `O=C(Cn1c(-c2ccccn2)nc2ccccc21)c1ccccc1[N+](=O)[O-]`, for which the IC50 is ≥ 3 µM.
The same measure, in the same setting: with `O=C(Cn1c(-c2ccccn2)nc2ccccc21)c1ccc([N+](=O)[O-])cc1` the figure was 2.1 µM; with `O=C(Cn1c(-c2ccccn2)nc2ccccc21)c1ccc(F)cc1`, 3 µM; with `O=C(Cn1c(-c2ccccn2)nc2ccccc21)c1ccc(F)cc1F`, ≥ 3 µM.
For the compound `O=C(Cn1c(-c2ccccn2)nc2ccccc21)c1ccccc1`, the IC50 is ≥ 3 µM.
On the same count and under the same terms, with `O=C(Cn1c(-c2ccccn2)nc2ccccc21)c1ccc(-c2ccccc2)cc1` the figure was 0.16 µM.
For the compound `COc1ccc(C(=O)Cn2c(-c3ccccn3)nc3ccccc32)cc1`, the IC50 is ≤ 3 µM.
Take `COc1ccc(OC)c(C(=O)Cn2c(-c3ccccn3)nc3ccccc32)c1`: the IC50 was ≤ 3 µM.
